# Tests used:
# A-431 = test: Cytotoxicity against human A431 cells harboring wild type EGFR assessed as reduction in cell viability after 72 hrs by SRB assay; type: cell-based; settings: A-431, 72 h
# How it was run: (§1)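 Cell growth inhibition measured by sulforhodamine B colorimetric assay in H1975 (EGFR L858R/T790M) and A431 (overexpressed wild-type EGFR) cells; IC50 values are means ± SD of at least three independent determinations. Selectivity is taken as the A431:H1975 IC50 ratio.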
# [1] = AUC (0 to infinity) in ICR mouse at 10 mg/kg, po by LC-MS/MS analysis; type: ADME, organism-based; parameters: dose 10 mg/kg, route oral, time infinity; settings: in vivo
# [2] = Apparent permeability from apical to basolateral side in MDCK2 cells at 2 uM after 2.5 hrs by LC-MS/MS method; type: ADME, cell-based, Canis lupus familiaris, MDCK-II; settings: dog, MDCK
# NCI-H1975 [3] = test: Antitumor activity against human NCI-H1975 cells xenografted in Balb/c mouse assessed as tumor growth inhibition at 50 mg/kg/day, po once daily for 14 days measured every 2 to 3 days during compound dosing relative to control; type: functional; settings: read-out: TGI
# How it was run: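 BALB/c mice, 4–6 weeks old, implanted subcutaneously in the right flank with about 2 × 10^6 H1975 or A431 cells grown in RPMI-1640 with 10% FBS. At 200–400 mm3 tumors, mice were randomized (six/group) and dosed orally once daily with vehicle or inhibitor for 14 days. Caliper volumes, V = L×W²/2, were taken every 2–3 days; means ± SEM, Student's t test vs vehicle.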
# Cytochrome P450 3A4 = Cytochrome P450 3A4 (Homo sapiens, UniProt P08684); test: Inhibition of human CYP3A4 (unknown origin); type: ADME
# Cytochrome P450 1A2 = molecular target: T1, Cytochrome P450 1A2 (Homo sapiens, UniProt P05177); test: Inhibition of human CYP1A2 (unknown origin); type: ADME
# T1 sequence (P05177 whole entry): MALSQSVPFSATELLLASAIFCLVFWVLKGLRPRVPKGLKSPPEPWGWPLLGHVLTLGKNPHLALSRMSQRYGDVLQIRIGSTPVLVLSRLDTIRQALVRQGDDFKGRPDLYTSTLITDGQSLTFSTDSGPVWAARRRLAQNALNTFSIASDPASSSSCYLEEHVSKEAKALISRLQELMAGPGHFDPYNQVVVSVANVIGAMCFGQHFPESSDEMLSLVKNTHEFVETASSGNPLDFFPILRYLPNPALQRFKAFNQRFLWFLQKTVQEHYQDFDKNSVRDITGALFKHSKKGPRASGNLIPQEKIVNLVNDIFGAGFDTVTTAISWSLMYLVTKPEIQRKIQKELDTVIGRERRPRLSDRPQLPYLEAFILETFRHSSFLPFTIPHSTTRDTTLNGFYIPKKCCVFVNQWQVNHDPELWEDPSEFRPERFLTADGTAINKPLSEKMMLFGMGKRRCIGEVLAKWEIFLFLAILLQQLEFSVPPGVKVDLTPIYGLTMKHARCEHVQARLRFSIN
# Homo sapiens [4] = species on record: Homo sapiens; test: Selectivity ratio of IC50 for recombinant human GST-tagged EGFR (668 to 1210 residues) expressed in baculovirus expression system to IC50 for recombinant human GST-tagged EGFR L858R/T790M double mutant expressed in baculovirus expression system
# How it was run: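 ELISA-based EGFR tyrosine kinase assay run on wild-type and L858R/T790M enzymes. IC50 values come from at least three independent determinations, reported as means ± SD. Selectivity is the wild-type IC50 divided by the L858R/T790M IC50.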
# [5] = Apparent volume of distribution in ICR mouse at 1 mg/kg, iv by LC-MS/MS analysis; type: ADME, organism-based; settings: in vivo, read-out: Vz
# [6] = Tmax in ICR mouse at 1 mg/kg, iv by LC-MS/MS analysis; type: ADME, organism-based; settings: in vivo
# Homo sapiens [7] = species on record: Homo sapiens; test: Selectivity index, ratio of IC50 for human A431 cells harboring wild type EGFR to IC50 for human NCI-H1975 cells harboring EGFR L858R/T790M double mutant; how it was run: as §1
# [8] = Clearance in ICR mouse at 1 mg/kg, iv by LC-MS/MS analysis; type: ADME, organism-based; settings: in vivo
# [9] = AUC (0 to t) in ICR mouse at 10 mg/kg, po by LC-MS/MS analysis; type: ADME, organism-based; settings: in vivo
# [10] = Oral bioavailability in ICR mouse at 10 mg/kg by LC-MS/MS analysis; type: ADME, organism-based; settings: in vivo
# Mus musculus [11] = test: Toxicity in Balb/c mouse xenografted with human NCI-H1975 cells assessed as body weight loss at 50 mg/kg/day, po once daily for 14 days measured every 2 to 3 days during compound dosing; type: organism-based; settings: in vivo
# How it was run: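 A431 or H1975 cells were grown in RPMI-1640 with 10% FBS, and about 2 × 10^6 cells were implanted subcutaneously in the right flank of 4–6-week-old BALB/c mice. At 200–400 mm³, mice were randomized to vehicle or treated groups (n = 6). Dosing was oral, once daily, for 14 days. Body weights were recorded every 2–3 days.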
# [12] = Half life in ICR mouse at 10 mg/kg, po by LC-MS/MS analysis; type: ADME, organism-based; settings: in vivo
# [13] = Aqueous solubility in pH 7.4 PBS buffer by UV-Visible spectrophotometric method; type: physicochemical
# How it was run: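 Solubility determined in 0.1 M PBS, pH 7.4, by UV-visible spectrophotometry.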
# [14] = molecular target: T2, Epidermal growth factor receptor (Homo sapiens, UniProt P00533); test: Inhibition of wild type EGFR phosphorylation in EGF-stimulated human A431 cells up to 1000 nM by Western blot method
# How it was run: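 A431 cells lysed in Tris-HCl pH 6.8 buffer with DTT, SDS and glycerol; equal protein amounts resolved on 8% SDS-PAGE, transferred to nitrocellulose and probed for p-EGFR (Y1068), total EGFR, p-AKT (Ser473), total AKT and GAPDH.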
# [15] = Efflux ratio of apparent permeability from apical to basolateral side in MDCK2 cells at 2 uM after 2.5 hrs by LC-MS/MS method; type: ADME, cell-based, Canis lupus familiaris, MDCK-II; settings: dog, MDCK
# [16] = AUC (0 to infinity) in ICR mouse at 1 mg/kg, iv by LC-MS/MS analysis; type: ADME, organism-based; parameters: dose 1 mg/kg, route intravenous, time infinity; settings: in vivo
# Cytochrome P450 2C19 = Cytochrome P450 2C19 (Homo sapiens, UniProt P33261); test: Inhibition of human CYP2C19 (unknown origin); type: ADME
# NCI-H1975 [17] = test: Antiproliferative activity against human NCI-H1975 cells harboring EGFR L858R/T790M double mutant after 72 hrs by SRB assay; type: functional, cell-based; settings: NCI-H1975, 72 h; how it was run: as §1
# [18] = molecular target: T2, Epidermal growth factor receptor; test: Inhibition of recombinant human GST-tagged EGFR (668 to 1210 residues) expressed in baculovirus expression system using Poly(Glu,Tyr)4:1 as substrate after 1 hr by ELISA
# Mus musculus [19] = test: Toxicity in Balb/c mouse xenografted with human A431 cells assessed as mortality at 50 mg/kg/day, po once daily for 14 days measured every 2 to 3 days during compound dosing; type: organism-based; settings: in vivo
# Cytochrome P450 2C9 = Cytochrome P450 2C9 (Homo sapiens, UniProt P11712); test: Inhibition of human CYP2C9 (unknown origin); type: ADME
# Cytochrome P450 2D6 = Cytochrome P450 2D6 (Homo sapiens, UniProt P10635); test: Inhibition of human CYP2D6 (unknown origin); type: ADME
# [20] = Tmax in ICR mouse at 10 mg/kg, po by LC-MS/MS analysis; type: ADME, organism-based; settings: in vivo
# T2 sequence (P00533 whole entry): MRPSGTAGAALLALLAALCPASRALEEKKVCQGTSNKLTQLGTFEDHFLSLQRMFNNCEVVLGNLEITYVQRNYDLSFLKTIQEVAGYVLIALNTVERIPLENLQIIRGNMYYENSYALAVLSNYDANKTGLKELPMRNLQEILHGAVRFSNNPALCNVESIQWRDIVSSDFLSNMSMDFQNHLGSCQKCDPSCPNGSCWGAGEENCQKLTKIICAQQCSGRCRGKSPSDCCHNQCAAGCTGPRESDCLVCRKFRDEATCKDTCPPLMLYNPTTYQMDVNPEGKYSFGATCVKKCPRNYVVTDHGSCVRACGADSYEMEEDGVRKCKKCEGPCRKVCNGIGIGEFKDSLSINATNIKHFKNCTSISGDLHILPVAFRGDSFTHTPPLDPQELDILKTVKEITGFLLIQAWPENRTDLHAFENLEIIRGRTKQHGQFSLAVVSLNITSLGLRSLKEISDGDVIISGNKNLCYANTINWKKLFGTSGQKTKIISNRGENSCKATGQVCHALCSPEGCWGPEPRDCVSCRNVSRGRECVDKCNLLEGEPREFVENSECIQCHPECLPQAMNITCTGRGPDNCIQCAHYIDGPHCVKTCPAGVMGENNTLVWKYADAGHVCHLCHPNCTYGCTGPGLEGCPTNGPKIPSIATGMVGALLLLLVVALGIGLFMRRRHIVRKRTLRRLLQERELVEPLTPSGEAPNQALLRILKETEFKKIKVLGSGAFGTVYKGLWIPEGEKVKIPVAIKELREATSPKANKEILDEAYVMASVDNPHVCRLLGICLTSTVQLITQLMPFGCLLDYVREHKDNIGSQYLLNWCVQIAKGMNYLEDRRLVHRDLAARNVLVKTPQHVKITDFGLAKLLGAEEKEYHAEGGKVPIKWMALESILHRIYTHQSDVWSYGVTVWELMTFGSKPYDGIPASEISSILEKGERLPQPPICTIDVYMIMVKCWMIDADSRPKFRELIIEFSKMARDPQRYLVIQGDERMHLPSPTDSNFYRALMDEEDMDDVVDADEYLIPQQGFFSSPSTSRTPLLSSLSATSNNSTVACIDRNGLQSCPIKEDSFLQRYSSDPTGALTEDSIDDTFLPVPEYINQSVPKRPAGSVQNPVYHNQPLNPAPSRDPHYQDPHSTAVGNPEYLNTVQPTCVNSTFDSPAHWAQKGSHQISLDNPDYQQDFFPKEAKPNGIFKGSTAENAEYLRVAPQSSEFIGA
# Chain of Cytochrome P450 3A4 (P08684 whole entry): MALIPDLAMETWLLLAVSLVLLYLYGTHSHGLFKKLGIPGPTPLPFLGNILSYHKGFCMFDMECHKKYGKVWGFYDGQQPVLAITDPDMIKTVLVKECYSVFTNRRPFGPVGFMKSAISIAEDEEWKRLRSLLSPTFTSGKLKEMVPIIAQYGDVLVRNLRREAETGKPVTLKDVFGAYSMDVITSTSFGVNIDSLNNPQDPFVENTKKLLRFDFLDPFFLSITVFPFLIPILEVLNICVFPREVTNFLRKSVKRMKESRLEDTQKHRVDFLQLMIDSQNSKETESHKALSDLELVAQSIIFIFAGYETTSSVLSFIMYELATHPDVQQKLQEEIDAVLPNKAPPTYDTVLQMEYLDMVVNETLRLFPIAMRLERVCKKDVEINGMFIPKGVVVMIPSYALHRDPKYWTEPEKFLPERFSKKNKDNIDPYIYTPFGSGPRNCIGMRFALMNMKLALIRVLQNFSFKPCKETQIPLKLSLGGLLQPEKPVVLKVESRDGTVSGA
# Chain of Cytochrome P450 2C19 (P33261 whole entry): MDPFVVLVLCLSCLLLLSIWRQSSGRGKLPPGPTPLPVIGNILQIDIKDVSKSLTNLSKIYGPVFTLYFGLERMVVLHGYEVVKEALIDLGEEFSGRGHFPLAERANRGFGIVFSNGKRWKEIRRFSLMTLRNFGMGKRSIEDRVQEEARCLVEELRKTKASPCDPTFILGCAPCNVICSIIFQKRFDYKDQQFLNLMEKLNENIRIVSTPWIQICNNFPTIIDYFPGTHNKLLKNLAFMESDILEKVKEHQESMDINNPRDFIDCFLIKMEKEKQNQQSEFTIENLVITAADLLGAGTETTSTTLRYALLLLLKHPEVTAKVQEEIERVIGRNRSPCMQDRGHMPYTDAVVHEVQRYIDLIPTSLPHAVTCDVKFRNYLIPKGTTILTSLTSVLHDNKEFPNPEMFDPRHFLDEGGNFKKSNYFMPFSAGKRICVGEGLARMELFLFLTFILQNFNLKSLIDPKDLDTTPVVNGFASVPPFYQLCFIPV
# Chain of Cytochrome P450 2D6 (P10635 whole entry): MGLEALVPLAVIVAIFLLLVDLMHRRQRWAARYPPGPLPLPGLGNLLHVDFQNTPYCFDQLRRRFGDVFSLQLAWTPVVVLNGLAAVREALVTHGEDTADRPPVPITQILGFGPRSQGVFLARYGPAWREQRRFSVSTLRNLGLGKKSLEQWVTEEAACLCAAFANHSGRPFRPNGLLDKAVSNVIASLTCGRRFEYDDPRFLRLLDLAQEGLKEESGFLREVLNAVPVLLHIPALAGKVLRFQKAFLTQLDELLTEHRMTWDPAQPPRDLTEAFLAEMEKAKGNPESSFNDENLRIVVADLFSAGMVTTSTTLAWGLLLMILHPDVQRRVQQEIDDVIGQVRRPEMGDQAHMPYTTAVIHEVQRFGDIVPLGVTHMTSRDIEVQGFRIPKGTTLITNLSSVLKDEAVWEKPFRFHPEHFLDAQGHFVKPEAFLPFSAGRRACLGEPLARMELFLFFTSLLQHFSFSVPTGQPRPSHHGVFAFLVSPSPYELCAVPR
# Chain of Cytochrome P450 2C9 (P11712 whole entry): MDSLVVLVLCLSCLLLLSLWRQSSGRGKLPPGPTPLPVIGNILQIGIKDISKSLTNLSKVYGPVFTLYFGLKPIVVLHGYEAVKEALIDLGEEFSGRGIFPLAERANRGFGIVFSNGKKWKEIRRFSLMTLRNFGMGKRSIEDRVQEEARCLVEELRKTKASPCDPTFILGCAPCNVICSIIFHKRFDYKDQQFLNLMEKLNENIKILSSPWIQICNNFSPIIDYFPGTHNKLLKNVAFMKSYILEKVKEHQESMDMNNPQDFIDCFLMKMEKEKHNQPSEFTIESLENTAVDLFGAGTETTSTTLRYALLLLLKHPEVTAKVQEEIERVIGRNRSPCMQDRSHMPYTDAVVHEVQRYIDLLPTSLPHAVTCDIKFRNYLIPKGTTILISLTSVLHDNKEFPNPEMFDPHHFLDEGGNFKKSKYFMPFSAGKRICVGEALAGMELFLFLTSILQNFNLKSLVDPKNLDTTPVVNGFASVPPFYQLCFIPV
structure (smiles),measurement,setting,value
C=CC(=O)Nc1cccc(-n2c(=O)n(C(C)C)c(=O)c3cnc(Nc4ccc(N5CCN(C)CC5)cc4OC)nc32)c1,IC50,A-431,1.56 µM
same,AUC(0-inf),[1],658 ng·h/mL
same,"Papp A→B at 2.5 h, 2 µM",[2],1.5 ×10⁻⁶ cm/s
same,inhibition in vivo at 50 mg/kg/day,NCI-H1975 [3],73%
same,IC50,Cytochrome P450 3A4,23.9 µM
same,IC50,Cytochrome P450 1A2,> 50 µM
same,Ratio IC50,Homo sapiens [4],263
same,Vd,[5],4.53 L/kg
same,Tmax,[6],6 min
same,Ratio IC50,Homo sapiens [7],36
same,clearance,[8],89.5 mL/min/kg
same,AUC(0-t),[9],650 ng·h/mL
same,bioavailability,[10],35%
same,Activity,Mus musculus [11],Non-Toxic
same,half-life,[12],1.1 h
same,solubility,[13],262 µg/mL
same,inhibition (INH),[14],Not Active
same,"efflux ratio at 2.5 h, 2 µM",[15],9.1
same,AUC(0-inf),[16],186 ng·h/mL
same,IC50,Cytochrome P450 2C19,> 50 µM
same,IC50,NCI-H1975 [17],0.044 µM
same,IC50,[18],0.079 µM
same,Activity,Mus musculus [19],Non-Toxic
same,IC50,Cytochrome P450 2C9,> 50 µM
same,IC50,Cytochrome P450 2D6,> 50 µM
same,Tmax,[20],2 h

# Source: ChEMBL document CHEMBL4118273, “Design, Synthesis, and Biological Evaluation of Pyrimido[4,5- d]pyrimidine-2,4(1 H,3 H)-diones as Potent and Selective Epidermal Growth Factor Receptor (EGFR) Inhibitors against L858R/T790M Resistance Mutation” (J Med Chem, 2018)
